Experiments:
[1] = Drug distribution in western atherogenic diet fed ApoE-/- mouse aortic plaques at […], iv administered as bolus injection measured for 30 mins by Oil Red O staining based autoradiography; assay type: ADME, organism-based, Aorta; details: in vivo, 0.5 h
Procedure, shortened: (§1)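 Male ApoE-/- mice were fed a western atherogenic diet from 8 weeks of age for 13-16 weeks. Radiotracer (~7.5 MBq) was given IV by tail-vein bolus over 30 s. Blocking: unlabelled tracer analogue (2.5 mg/kg; DMA/propylene glycol/PEG400/water) or WAY170523 (7.5 mg/kg; DMSO/PEG400/water), both IV 15 min before. At 30 min, perfused aortae were exposed to a phosphor screen for 10 half-lives (%ID·mm⁻²), with ORO staining.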

[2] = (§2) Stability in western atherogenic diet fed ApoE-/- mouse plasma assessed as intact compound level at ~75 MBq, iv administered as bolus injection and measured after 30 mins by gamma counter analysis; assay type: ADME, organism-based; details: read-out: Stability
Procedure, shortened: (§3)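 Blood was drawn by cardiac puncture into K₂EDTA tubes 30 min after IV radiotracer in diet-fed ApoE-/- mice. Optional IV pretreatment 15 min before: unlabelled analogue 2.5 mg/kg or WAY170523 7.5 mg/kg. Pooled protein-free plasma was spiked with standard and run on radio-HPLC (C18, ammonium formate/ACN). Fractions were collected each minute and gamma-counted to give the parent fraction.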

[3] = Stability of compound in 10% EtOH/saline assessed as compound degradation measured upto 75 mins by analytical radio-HPLC analysis; assay type: physicochemical; details: buffer, 1.25 h
Procedure, shortened: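 Radiotracer formulated in 10% EtOH/0.9% saline was held at room temperature up to 75 min. Samples were analysed by analytical radio-HPLC (C18, 0.1 M ammonium formate/ACN gradient, 1 mL·min⁻¹).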

[4] = Drug distribution in western atherogenic diet fed ApoE-/- mouse lung at […], iv administered as bolus injection measured for 30 mins by gamma counter analysis; assay type: ADME, organism-based; details: in vivo, 0.5 h
Procedure, shortened: (§4)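 Diet-fed male ApoE-/- mice (39 ± 5 g, n = 4-6) under 2% isoflurane received radiotracer (~7.5 MBq, 100-200 µL) IV by tail-vein bolus over 30 s. After 30 min, blood was taken by cardiac puncture, then PBS/formalin perfusion and organ dissection. Uptake is decay-corrected %ID normalized to tissue mass (%ID/g).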

[5] = Drug distribution in western atherogenic diet fed ApoE-/- mouse liver at […], iv administered as bolus injection measured for 60 mins by PET analysis; assay type: ADME, organism-based; details: in vivo, 1 h
Procedure, shortened: (§5)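 A 10 min transmission scan preceded tail-vein IV bolus of radiotracer (~7.5 MBq, over 30 s) in diet-fed ApoE-/- mice. Dynamic whole-body PET ran for 60 min (4×15 s, 4×1 min, 11×5 min frames), corrected for attenuation and scatter, 3D-OSEM/MAP reconstruction. Volumetric organ ROIs gave %ID·cc⁻¹ time-activity curves; n = 2 per group.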

[6] = (§6) Drug distribution in western atherogenic diet fed ApoE-/- mouse aortic plaques assessed as reduction in radioactivity at […], iv administered as bolus injection pretreated with N-(2-(4-(N-benzyl-N-(2-(hydroxycarbamoyl)-4,6-dimethylphenyl)sulfamoyl)phenoxy)ethyl)benzofuran-2-carboxamide for 15 mins followed by tracer addition and measured after 30 mins by Oil Red O staining based autoradiography relative to control; assay type: ADME, organism-based, Aorta; set-up: scale not given: the % may be the effect or the level left; details: in vivo, 0.5 h; procedure, shortened: as §1
[7] = as §6, with “plaques” for “plaques assessed as reduction in radioactivity”, “autoradiography” for “autoradiography relative to control”; assay type: ADME, organism-based, Aorta; details: in vivo, 0.5 h; procedure, shortened: as §1
[8] = Drug distribution in western atherogenic diet fed ApoE-/- mouse myocardium assessed as myocardial retention at […], iv administered as bolus injection measured for 60 mins by PET analysis; assay type: ADME, organism-based; details: in vivo, 1 h; procedure, shortened: as §5
[9] = Tmax in western atherogenic diet fed ApoE-/- mouse blood at […], iv administered as bolus injection measured for 60 mins by PET analysis; assay type: ADME, organism-based; details: in vivo, 1 h; procedure, shortened: as §5
[10] = Drug distribution in western atherogenic diet fed ApoE-/- mouse bone at […], iv administered as bolus injection measured for 30 mins by gamma counter analysis; assay type: ADME, organism-based, Bone element; details: in vivo, 0.5 h; procedure, shortened: as §4
[11] = Drug distribution in western atherogenic diet fed ApoE-/- mouse stomach at […], iv administered as bolus injection measured for 30 mins by gamma counter analysis; assay type: ADME, organism-based; details: in vivo, 0.5 h; procedure, shortened: as §4
[12] = Drug distribution in western atherogenic diet fed ApoE-/- mouse liver at […], iv administered as bolus injection measured for 30 mins by gamma counter analysis; assay type: ADME, organism-based; details: in vivo, 0.5 h; procedure, shortened: as §4
[13] = Drug distribution in western atherogenic diet fed ApoE-/- mouse fat tissue at […], iv administered as bolus injection measured for 30 mins by gamma counter analysis; assay type: ADME, organism-based, Adipose tissue; details: in vivo, 0.5 h; procedure, shortened: as §4
[14] = Octanol/PBS distribution coefficient, logD of compound at pH 7.4 incubated for 10 mins under shaking condition by gamma counter analysis; assay type: physicochemical
Procedure, shortened: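 Radiotracer partitioning between 1-octanol and 1× PBS at pH 7.4. Mean ± standard error of two independent experiments, each in quadruplicate.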

[15] = Drug distribution in western atherogenic diet fed ApoE-/- mouse muscle tissue at […], iv administered as bolus injection measured for 30 mins by gamma counter analysis; assay type: ADME, organism-based; details: in vivo, 0.5 h; procedure, shortened: as §4
[16] = Drug distribution in western atherogenic diet fed ApoE-/- mouse kidney at […], iv administered as bolus injection measured for 60 mins by PET analysis; assay type: ADME, organism-based; details: in vivo, 1 h; procedure, shortened: as §5
[17] = Drug distribution in western atherogenic diet fed ApoE-/- mouse pancreas at […], iv administered as bolus injection measured for 30 mins by gamma counter analysis; assay type: ADME, organism-based; details: in vivo, 0.5 h; procedure, shortened: as §4
[18] = Drug distribution in western atherogenic diet fed ApoE-/- mouse myocardium assessed as compound remaining at […], iv administered as bolus injection measured for 30 mins by gamma counter analysis; assay type: ADME, organism-based; details: in vivo, 0.5 h; procedure, shortened: as §4
[19] = Drug distribution in western atherogenic diet fed ApoE-/- mouse blood assessed as compound remaining at 14 to 16 MBq, iv administered as bolus injection measured for 150 mins by gamma counter analysis; assay type: ADME, organism-based; details: in vivo, 2.5 h, dose 14-16 MBq
[20] = as §2, with “injection pretreated with 6-fluoro-N-(4-fluoro-3-methylphenyl)methyl)-5-(2-fluoroethoxy)-4-oxo-3,4-dihydroquinazoline-2-carboxamide followed by tracer addition” for “injection”; assay type: ADME, organism-based; details: read-out: Stability; procedure, shortened: as §3
[21] = Drug distribution in western atherogenic diet fed ApoE-/- mouse spleen at […], iv administered as bolus injection measured for 30 mins by gamma counter analysis; assay type: ADME, organism-based; details: in vivo, 0.5 h; procedure, shortened: as §4
[22] = as §6, with “6-fluoro-N-(4-fluoro-3-methylphenyl)methyl)-5-(2-fluoroethoxy)-4-oxo-3,4-dihydroquinazoline-2-carboxamide” for “N-(2-(4-(N-benzyl-N-(2-(hydroxycarbamoyl)-4,6-dimethylphenyl)sulfamoyl)phenoxy)ethyl)benzofuran-2-carboxamide”; assay type: ADME, organism-based, Aorta; set-up: scale not given: the % may be the effect or the level left; details: in vivo, 0.5 h; procedure, shortened: as §1
[23] = as §2, with “injection pretreated with N-(2-(4-(N-benzyl-N-(2-(hydroxycarbamoyl)-4,6-dimethylphenyl)sulfamoyl)phenoxy)ethyl)benzofuran-2-carboxamide followed by tracer addition” for “injection”; assay type: ADME, organism-based; details: read-out: Stability; procedure, shortened: as §3
[24] = Drug excretion in western atherogenic diet fed ApoE-/- mouse urine at […], iv administered as bolus injection measured for 60 mins by PET analysis; assay type: ADME, organism-based; details: in vivo, 1 h; procedure, shortened: as §5
[25] = Drug distribution in western atherogenic diet fed ApoE-/- mouse aortic plaques at […], iv administered as bolus injection pretreated with 6-fluoro-N-(4-fluoro-3-methylphenyl)methyl)-5-(2-fluoroethoxy)-4-oxo-3,4-dihydroquinazoline-2-carboxamide for 15 mins followed by tracer addition and measured after 30 mins by Oil Red O staining based autoradiography; assay type: ADME, organism-based, Aorta; details: in vivo, 0.5 h; procedure, shortened: as §1
[26] = Drug distribution in western atherogenic diet fed ApoE-/- mouse blood assessed as compound remaining at […], iv administered as bolus injection measured for 30 mins by gamma counter analysis; assay type: ADME, organism-based; details: in vivo, 0.5 h; procedure, shortened: as §4
[27] = Drug distribution in western atherogenic diet fed ApoE-/- mouse brain at […], iv administered as bolus injection measured for 30 mins by gamma counter analysis; assay type: ADME, organism-based; details: in vivo, 0.5 h; procedure, shortened: as §4

Cc1cc(CNC(=O)c2nc3ccc(F)c(OCC[18F])c3c(=O)[nH]2)ccc1F
Drug uptake [1]: 270 %ID.m^-2
remaining at 0.5 h [2]: 78%
Stability [3]: Stable
Drug uptake [4]: ~ 2 % ID/g
Drug uptake [5]: 6.43 %ID/cc
Activity [6]: 36%
Drug uptake [7]: 173.4 %ID.m^-2
Drug uptake [8]: < 0.5 %ID/cc
Tmax [9]: 37.5 s
Drug uptake [10]: ~ 2 % ID/g
Drug uptake [11]: ~ 2 % ID/g
Drug uptake [12]: 3.32 % ID/g
Drug uptake [13]: ~ 2 % ID/g
logD at 10 min [14]: 3.09
Drug uptake [15]: ~ 2 % ID/g
Drug uptake [16]: 4.42 %ID/cc
Drug uptake [17]: 2.14 % ID/g
Drug uptake [18]: ~ 1 % ID/g
Drug uptake [19]: Active
remaining at 0.5 h [20]: 78%
Drug uptake [21]: ~ 2 % ID/g
Activity [22]: 23%
remaining at 0.5 h [23]: 87%
Drug excretion [24]: Active
Drug uptake [25]: 208.2 %ID.m^-2
Drug uptake [26]: 3.28 % ID/g
Drug uptake [27]: ~ 2 % ID/g

Reference: ChEMBL document CHEMBL5338774, “Quinazoline-2-Carboxamides as Selective PET Radiotracers for Matrix Metalloproteinase-13 Imaging in Atherosclerosis” (J Med Chem, 2023)
